Published values gathered from unrelated publications.
Compare with care: the assays were run in different laboratories.
Sample: plasma

SMILES | system | setting | AUC(0-t) [ng·h/mL]
C=CC(=O)N1CC2CC(n3nc(-c4ccc(C(=O)Nc5ccccn5)cc4)c4c(N)ncnc43)CC2C1 (stereo not shown) | male Wistar rat | oral, 30 mg/kg | 4720
N#Cc1ccc(Nc2nc(N)cc(Oc3c(F)cc(-c4ccc(C#N)cc4)cc3F)n2)cc1 | Sprague-Dawley rat | intravenous, 1 mg/kg | 302
Cc1c(-c2ccccc2)cccc1N1C(=O)c2cc(CN[C@H](C(=O)O)C(C)O)c(OCc3cccc(C#N)c3)cc2C1=O (stereo partly shown) | Sprague-Dawley rat | intravenous, 5 mg/kg | 3240
Cc1nc(-c2cnc(NC(C)C)n(C)c2=O)ccc1Oc1ccnc(-c2cnn(C)c2)c1 | male Sprague-Dawley rat | oral, 10 mg/kg | 164000
CCc1cc(C(=O)NC)c2nccc(N3CCc4c(cc(Cn5ccnc5)cc4-c4cn(C)nc4C(F)(F)F)C3=O)c2c1 | male Sprague-Dawley rat | oral, 50 mg/kg, single dose | 11100
CNC(=O)c1c(C)oc2cc(Oc3ncnc4cc(OC)c(OC)cc34)ccc12 | Sprague-Dawley rat | oral, 1 mg/kg, single dose | 6270
COc1nc(-c2cc(C)c(N[C@@H](C)c3cc(F)cc(F)c3)nn2)ccc1-n1cnc(C)c1 | male Sprague-Dawley rat | oral, 5 mg/kg, single dose | 31900
CCOC(=O)[C@@]12C[C@@H]1[C@@H](n1ccc3c(NC)nc(C#Cc4ccc(Cl)s4)nc31)[C@H](O)[C@@H]2O | male Sprague-Dawley rat | oral, 10 mg/kg | 361
O=C(Nc1cc(F)c(F)c(F)c1)c1ccc(F)c(S(=O)(=O)NCc2cccc(B(O)O)c2)c1 | male Sprague-Dawley rat | oral, 20 mg/kg | 34.3
CNCc1cc(-c2ccccc2F)n(S(=O)(=O)c2cccnc2)c1 | Sprague-Dawley rat | oral, 10 mg/kg | 643
CCc1cc(OC)c2nccc(N3CCc4c(cc(Cn5ccnc5)cc4-c4cn(C)nc4C(F)(F)F)C3=O)c2c1 | male Sprague-Dawley rat | oral, 50 mg/kg | 10300
COc1ccc2c(Cc3ccccc3F)c3n(c(=O)c2c1OC)CCc1cc2c(cc1-3)OCO2 | rat | oral, 5 mg/kg | 3470
CCc1nc(C(N)=O)c(Nc2ccc(N3CCC(N4CCN(C)CC4)CC3)c(OC)c2)nc1NC1CCOCC1 | male Sprague-Dawley rat | oral, 10 mg/kg | 9290
